# Measurements reported in the array DNA melting data of Ke et al. (doi:10.1101/2024.01.08.574731).
# Columns and labels:
# [1] = folding enthalpy; higher = less favourable; fluorescence melt of hairpins on a sequencing array, two-state fit; settings: sodium 0.088 M
# Summary of the method: (§1)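 Melting temperature and folding enthalpy were obtained by bootstrapped two-state fitting. Fits used Cy3 fluorescence of library hairpins with annealed Cy3 and quencher oligos on a sequenced MiSeq flow cell, imaged in 50 mM Na-HEPES pH 8.0, 25 mM NaCl in 2.5 °C steps up to 60 °C and normalised to pre-quench Cy3 and control constructs. Four replicates were combined by inverse-variance weighting, and fitted temperatures were raised by 9.35 °C to match UV melts.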
# [2] = melting temperature; fluorescence melt of hairpins on a sequencing array, two-state fit, raised by 9.35 °C to match UV melts; settings: sodium 0.088 M
# Summary of the method: as §1
Sequence,folding enthalpy [1] [kJ/mol],Tm [2] [°C]
GCAGCTGGAAACGGCTGC (((((.(....).))))),-193,60.2
GGACGCGAAAGCGCATCC ((((((....)))..))),-42.1,34.5
GGCTGCGGAAACGCGGTC (.(.(((....))).).),-120,53.1
GGGTGTGCGAAAGCACCC (((..(((....)))))),-47.4,56.6
GATCGAATCCTCGATC ((((((....)))))),-172,50.6
GCTCTACGAAAGTAAGC (((.(((....)))))),-78.5,38.7
GATCAAGTCATTGATC ((((((....)))))),-175,52.3
GCATCGGGAAACCAACGC ((.(.((....)).).)),-73.9,28.3
GACCATACGAAAGTAGTC (((..(((....)))))),-41.5,25.7
GCGGCTCGAAAGAGCGC (((.(((....)))))),-84.2,68.8
GATCGGCGGCCCGATC ((((((....)))))),-148,55.5
GCGGACGAAAGTCCCCGC ((((((....)))..))),-53,45.8
GCAGGAGCGAAAGCTTGC (((..(((....)))))),-68.9,44.2
CGGAACGGAAACGTACCG (((.(((....))).))),-182,49.7
TGTGGGAAACCACA (((((....))))),-85.7,49.6
GCAGCCTCGAAAGAGTGC (((..(((....)))))),-64.9,37
GCTGGGCGAAAGCCAGC (((.(((....)))))),-93.6,68.5
GATCGGGGCGCCGATC ((((((....)))))),-163,58.4
GCGTTGTCACGC ((((....)))),-93.7,52.2
GTGAGCGGAAACACTCAC (((((.(....).))))),-183,47.7
GCACAGGGAAACCTGCGC ((.((((....)))).)),-185,51.8
GATCTACCATAGATC ((((((...)))))),-128,37.5
GAAATGGCGAAAGCCTTC (((..(((....)))))),-32.9,23
GATTTACGAAAGTAATC (((.(((....)))))),-74.6,32

Sequence,folding enthalpy [1] [kJ/mol],Tm [2] [°C]
GGTTGGGCGAAAGCCACC (((..(((....)))))),-53.2,39.8
GATCAGGCGGCTGATC ((((((....)))))),-200,53.2
GTTAGCGGAAACGTTGAC ((.(.((....)).).)),-61.6,30
GCTCAGCGAAAGCTGCGC ((.((((....)))).)),-104,59.9
GGGCCGGGAAACCAGCCC ((((.((....)).)))),-206,54.3
GCTCGGCGAAAGCCAGGC ((..(((....)))..)),-52.5,58.8
GATCTATTGATAGATC ((((((....)))))),-120,44.7
GATCGATCGTTCGATC ((((((....)))))),-151,53.5
GAGTACGGAAACGCACTC ((((.((....)).)))),-132,45.3
GACGTACGAAAGTAGTC (((.(((....)))))),-142,52.8
GATCAACCCTTGATC ((((((...)))))),-127,43.6
GGAAGGGGAAACCCTCCC ((.((((....)))).)),-88,41.1
GAAACCGGAAACAGTTTC (((((.(....).))))),-105,30.8
GTCTGTGGAAACACAGAC (((((((....))))))),-211,65.1
GATCCCGCAGGGGATC ((((((....)))))),-65.6,65.5
GCCTGTGCGAAAGCAGGC (((..(((....)))))),-111,56.5
GCGCTAGGAAACCAGCGC (((((.(....).))))),-190,57.3
GCGTGCGGAAACGTACGC ((((.((....)).)))),-133,66.3
GTCGTTTCGAAAGAAGAC (((..(((....)))))),-58.7,28.9
GTTGTTGGAAACGACAAC (((((.(....).))))),-36.4,48.4
GTGATGGGAAACTATCAC (((((.(....).))))),-135,45.6
GACCGCGAAAGCGAAGTC ((((((....)))..))),-70.9,47.4
GATCTTCATAAAGATC ((((((....)))))),-149,43.5
GCACGACGAAAGTCCTGC (((.(((....))).))),-112,45.6

Sequence,folding enthalpy [1] [kJ/mol],Tm [2] [°C]
GATCGCCCCTGCGATC ((((((....)))))),-141,67.2
GGGGGCGAAAGCCTACCC ((((((....)))..))),-62.6,49.8
GTGTTCGCGAAAGCGCAC (((..(((....)))))),-75.5,45.2
GCAATGCCGAAAGGCTGC (((..(((....)))))),-65.2,49.1
GACCGGCGAAAGCCGTC (((.(((....)))))),-34.6,49.1
GTGCGAGCGAAAGCTCAC (((..(((....)))))),-51.1,59.4
GTTCTAGGAAACCAGAAC (((((.(....).))))),-111,35.6
GATCCCCCCAGGGATC ((((((....)))))),-159,63.3
GAAGACACGAAAGTGTTC (((..(((....)))))),-42.3,31.9
GTCTTGGGAAACTGAGAC ((((..(....)..)))),-99.7,35.1
GTGGAACCGAAAGGTCAC (((..(((....)))))),-91.6,42.3
GGACTGGGAAACCAATCC (((.(((....))).))),-117,36
GCGTATTACGC ((((...)))),-105,54
GTAGGGGGAAACCCCTAC (((((((....))))))),-156,61.9
GGCGGGGGAAACTCCGCC (((((.(....).))))),-159,67.7
GCGGTCTCCGC ((((...)))),-122,56.3
GCCGGGCGAAAGCGAGGC (((..((....))..))),-181,66.1
GATCTAGAGATAGATC ((((((....)))))),-109,39.1
GGCGTCTCGAAAGAGGCC (((..(((....)))))),-139,53
GTTAATGGAAACATTAGC (.(((((....))))).),-86.5,34.8
GTGTACGAAAGTACGCAC ((((((....)))..))),-60.8,49.9
GCCTCGCGAAAGCGACGC ((.((((....)))).)),-68.9,52.6
CGCGGAAAACTCCGCG ((((((....)))))),-163,62
GCCTATGGAAACGTAGGC (((((.(....).))))),-166,51.1

Sequence,folding enthalpy [1] [kJ/mol],Tm [2] [°C]
GAAACCGAAAGGTTTTC ((((((....))).))),-72.5,50.6
GGGTGTGGAAACACATCC ((.((((....)))).)),-110,52.5
GCGAGATTCGC ((((...)))),-71.5,47.7
GCCAGGCGAAAGCGCGGC (((..((....))..))),-77.7,59.6
GCGTCCGAAAGGAACCGC ((((((....)))..))),-85.1,48.5
GTGTCTGGAAACAGGCAC (((.(((....))).))),-140,54.5
GGTAACGGAAACGTTGTC (..((((....))))..),-70.4,31.6
GCGTGGGGAAACCTGCGC (((..((....))..))),-155,53.3
GATCCCGACCGGGATC ((((((....)))))),-157,66.5
GATCGTTGGTACGATC ((((((....)))))),-161,55.2
GATCTCTCATGAGATC ((((((....)))))),-185,52.3
GATCCTAAACAGGATC ((((((....)))))),-132,49
GATCACCGATGTGATC ((((((....)))))),-126,54.6
GATCAAAAATTGATC ((((((...)))))),-124,37
GATCAGCAGGCTGATC ((((((....)))))),-176,59.2
GGGGACGGAAACGTTCCC (((.(((....))).))),-184,61.4
GTCTAAGGAAACTTAGAC (((((((....))))))),-175,51.5
GTAAACGGAAACGTTCAC ((.((((....)))).)),-98.7,32.4
GACAGCGAAAGCTCGGTC ((((((....)))..))),-44.5,46.8
GCTGTGCGAAAGCTCTGC ((.(.((....)).).)),-92.3,44.6
GTTCGCGAAAGCGATAAC ((((((....)))..))),-33.6,32.7
